Screening results from PubChem BioAssay.
An excerpt weighted towards active compounds, which were near 0.99% of everything screened.
LYPLA1 inh: counter-screen for PME1 inhibitors: inhibitors of human LYPLA1 | recombinant LYPLA1, FP-Rh probe fluorescence polarization | inhibition, % at 5.9 µM | 0.16% of 320,000 active;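 active = inhibition above the mean of all tested compounds plus 3 SD, set per campaign, cut at about 14% in these data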;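 note: inhibitors block serine hydrolase probe labeling of LYPLA1 so polarization falls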
LYPLA2 counter: LYPLA2 (human) inhibition in PME1 counter-screen. O95372. recombinant LYPLA2, FP-Rh probe fluorescence polarization. inhibition, % at 5.9 µM. 0.38% of 320,000 active. AID 2177;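 active = inhibition above the screen-wide mean plus 3 SD, limit set per campaign, cut at about 26% in these data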
Target sequence (O95372 whole entry, looked up): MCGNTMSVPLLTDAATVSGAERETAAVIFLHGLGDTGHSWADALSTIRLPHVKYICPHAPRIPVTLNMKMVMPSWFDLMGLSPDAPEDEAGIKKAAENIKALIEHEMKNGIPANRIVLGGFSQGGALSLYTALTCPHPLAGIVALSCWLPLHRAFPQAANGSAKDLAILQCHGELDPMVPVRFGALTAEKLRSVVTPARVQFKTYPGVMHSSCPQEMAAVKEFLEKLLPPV
RBBP9 inh: human RBBP9 hydrolase inhibition | inhibition, % at 7.94 µM | recombinant RBBP9, FP-Rh probe fluorescence polarization | O75884 | 0.2% of 220,000 active | AID 1515;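 active = inhibition above the campaign mean of all tested compounds plus 3 SD, cut at about 14% in these data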
Target sequence (O75884 whole entry, looked up): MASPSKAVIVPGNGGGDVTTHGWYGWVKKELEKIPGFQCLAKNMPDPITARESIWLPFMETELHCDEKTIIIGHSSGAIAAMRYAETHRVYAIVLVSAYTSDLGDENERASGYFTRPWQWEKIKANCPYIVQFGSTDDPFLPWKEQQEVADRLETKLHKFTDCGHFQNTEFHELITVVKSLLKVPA
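Measured by: FP readout at 525/598 nm; material: recombinant human RBBP9; also added: Serine-hydrolase probe FP-Rh, 375 nM pre-mixing; medium: Tris buffer pH 8.0, NaCl, Pluronic; replication: one well per compound; doses: one concentration, 7.94 µM nominal, 0.794% DMSO; timing: preincubation 30 min plus labeling 45 min at 25 °C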
Fam108B inh: Fam108B inhibition, counter-screen for RBBP9 inhibitors. recombinant Fam108B, FP-Rh probe fluorescence polarization. inhibition, % at 9.51 µM. 0.33% of 300,000 active. AID 1947;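 active = inhibition above the screen mean inhibition plus 3 SD, computed separately per campaign, cut at about 18% in these data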;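 note: inhibitors lower polarization as less probe binds the enzyme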
PME-1 primary: blocks human protein phosphatase methylesterase 1 | Q9Y570 | AID 2130 | recombinant PME-1, FP-Rh probe fluorescence polarization | inhibition, % at 5.9 µM | 0.53% of 320,000 active;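 active = inhibition above the campaign mean of all compounds plus 3 SD, cut at about 26% in these data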;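 note: competitive labeling of PME-1 active site by serine hydrolase directed probe; inhibitors block probe labeling so polarization falls and inhibition rises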
LYPLA2 confirm: counter-screen for PME1 inhibitors: confirmation of human LYPLA2 inhibitors; shares compounds with LYPLA2 counter; inhibition, % at 5.9 µM; 72% of 1,100 active; recombinant LYPLA2, FP-Rh probe fluorescence polarization;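 active = mean inhibition across replicates above the hit cutoff set in the primary screen, cut at about 26% in these data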;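 note: blocked labeling of the enzyme by serine hydrolase FP-Rh probe lowers polarization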
LYPLA2 ABPP: blocks human acyl-protein thioesterase 2 in gel ABPP; AID 652029; shares compounds with LYPLA2 counter; rhLYPLA2 in mouse brain proteome, gel ABPP FP-Rh; inhibition, % at 20 µM; 30% of 150 active;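 active = inhibition of LYPLA2 enzyme probe labeling above about 50%, limit read from the data; inactive = inhibition below that limit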;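 note: loss of FP-Rh probe labeling of the LYPLA2 gel band measured as band density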
A number is an active result; n = inactive; x = no result shown.

SMILES	LYPLA1 inh	LYPLA2 counter	RBBP9 inh	Fam108B inh	PME-1 primary	LYPLA2 confirm	others
COc1cccc(NC(=O)CN2C(=O)CSc3ccc(S(=O)(=O)N4CCOCC4)cc32)c1	n	49.2	x	n	n	45.3
Cc1nc(C(=O)NC2CCOCC2)sc1C1(C)CC(c2cccc([N+](=O)[O-])c2)=NO1 (stereo not drawn)	n	34.4	x	n	n	44.5
NC(=O)CC[C@H](NC(=O)OCc1ccccc1)C(=O)OCc1ccc(Cl)cc1	n	n	n	n	n	x
O=C(Nc1ccncc1)c1cccc(S(=O)(=O)N2CCN(c3ccc(F)cc3)CC2)c1	n	40.4	x	n	n	n
Cc1ccc(C(=O)NC(=S)N2CCN(c3ccc([N+](=O)[O-])cc3)CC2)cc1	n	n	n	n	n	x
COc1cc(/C=C2/NC(=O)N(Cc3ccccc3F)C2=O)ccc1Oc1ccc([N+](=O)[O-])cn1	n	62.0	n	n	n	72.4
Cc1nc(C(=O)NC2CCOCC2)sc1C1(C)CC(c2ccccc2)=NO1 (stereo not drawn)	n	n	x	n	n	x
CCCOc1cccc(C(=O)Nc2ccc3c(c2)OCCO3)c1	n	n	x	n	n	x
CN(CC(=O)OCC(N)=O)S(=O)(=O)c1ccc(Cl)cc1	n	n	n	n	n	x
Cc1nc2sc(C(c3ccc(Cl)cc3)N3CCN(c4ccccc4F)CC3)c(O)n2n1 (stereo not drawn)	n	29.0	n	n	n	30.3
Oc1ccc(Br)cc1-c1cc(-c2ccc(Cl)cc2)n[nH]1	n	n	n	n	n	x
Cc1cc(C(=O)COC(=O)c2ccc(O)cc2O)c(C)n1C(C)C	n	n	x	x	n	x
COc1cccc(NC(=O)CN2C(=O)COc3ccc(S(=O)(=O)N4CCOCC4)cc32)c1	n	37.9	x	n	n	35.2
N#CCC(=O)Nc1ccc(C(=O)OCc2ccccc2Oc2ccccc2)cc1	n	26.0	x	n	37.9	n
CC(C)(C)OC(=O)NCCc1nnc(SCc2c(Cl)cccc2Cl)o1	n	n	n	n	n	x
CC(=O)Nc1ccc(C(=O)OCC(=O)Nc2ccccc2Sc2ccccc2)cc1	n	n	n	n	n	x
COc1ccc(-n2c(C)cc(C(=O)Cn3c(NCCO)nc4ccccc43)c2C)cc1	n	56.1	n	n	n	62.3	LYPLA2 ABPP=n
COc1cccc(NC(=O)CN2C(=O)COc3ccc(S(=O)(=O)N4CCCCCC4)cc32)c1	n	34.9	x	n	n	38.2
Cc1cccc(NC2=C/C(=N/S(=O)(=O)c3cccs3)c3ccccc3C2=O)c1	n	n	n	n	n	x
O=C(CC1SC(N2CCCC2)=NC1=O)Nc1ccc(C(=O)N2CCN(c3cccc(Cl)c3)CC2)cc1 (stereo not drawn)	n	30.1	x	n	n	62.3	LYPLA2 ABPP=n
Fc1ccc(C2=Nn3c(Cc4ccccc4F)nnc3SC2)cc1	n	27.7	n	n	n	n
COc1ccc(N2CCN(C(=O)c3cc4c(s3)CCCCC4)CC2)cc1	n	62.1	x	x	n	61.7	LYPLA2 ABPP=n
Cc1ccc(-c2noc(C3CCCN(S(=O)(=O)c4ccc5ccccc5c4)C3)n2)o1 (stereo not drawn)	n	n	n	n	n	x
CN(C)c1ccc(-c2noc(C3CCN(S(=O)(=O)c4ccc(C(=O)O)cc4)CC3)n2)cc1	n	29.6	n	n	n	28.7
N#Cc1c(NC(=S)NC(=O)c2ccccc2)sc2c1CCC2	n	n	n	n	n	x
O=C(c1ccc(CSc2nc3ccncc3[nH]2)cc1)N1CCN(c2cccc(Cl)c2)CC1	n	32.7	n	n	n	30.8
O=c1c2ccccc2nc(/C=C/c2ccc(Br)cc2)n1CCO	n	n	x	n	n	x
CC(=O)c1ccc(N2CCN(C(=O)CCCn3c(=O)[nH]c4ccsc4c3=O)CC2)cc1	n	51.3	x	n	n	56.4	LYPLA2 ABPP=n
O=S(=O)(c1ccc(-c2csc(Nc3ccc(Br)cc3)n2)cc1)N1CCCC1	n	53.4	n	n	37.6	n
